Calls of active or inactive are those of the source. No cut-off for these calls is given here.
Assays:
[1] = Solubility of the compound; type: physicochemical
HeLa [2] = assay: Cytotoxicity against human HeLa cells assessed as reduction in cell viability incubated for 72 hrs under normoxia condition by MTT assay; type: cell-based
How it was run: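 HeLa cells, 5 × 10^3 per well, exposed 72 h at 37 °C in RPMI-1640 to a range of concentrations (compounds from 10 mM DMSO stocks). MTT (5 mg/mL in PBS) added for a further 2 h, formazan dissolved in DMSO, absorbance read at 595 nm. IC50 taken from semilogarithmic dose–response plots. Top concentration capped at 10 or 30 μM where solubility was poor.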

[3] = target: Luciferin 4-monooxygenase (Photinus pyralis) (UniProt P08659); assay: Inhibition of recombinant firefly luciferase at 1 uM incubated for 10 mins at 37 degree C by luminometric method
How it was run: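 Recombinant firefly luciferase (20 ng/µL stock in PBS) mixed with compound in DMSO/PBS and incubated 10 min at 37 °C. Luciferase assay reagent was then added and light emission read on a luminometer. Compound tested at 1 μM.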

HeLa [4] = assay: Effect on HIF1alpha mRNA level in human HeLa cells at 30 uM incubated for 12 hrs under 1% O2 condition by qRT-PCR analysis; type: functional, cell-based
How it was run: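 HeLa cells, 1 × 10^6 per well, held 12 h with or without compound under normoxia or hypoxia. Total RNA extracted with a column kit. 1.0 µg RNA reverse transcribed with random primers, dNTPs and M-MLV at 40 °C for 50 min, then HIF-1α mRNA measured by RT-PCR.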

HeLa [5] = assay: Inhibition of hypoxia-induced HIF1alpha accumulation in human HeLa cells at 1 to 30 uM incubated for 12 hrs under 1% O2 condition by Western blot analysis; type: functional, cell-based
How it was run: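 Lysates separated by SDS-PAGE, blotted to PVDF and probed with anti-HIF-1α and anti-tubulin antibodies. Detection used HRP-conjugated secondary antibody and chemiluminescent imaging.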

Luciferin 4-monooxygenase (Photinus pyralis), sequence (P08659 whole entry): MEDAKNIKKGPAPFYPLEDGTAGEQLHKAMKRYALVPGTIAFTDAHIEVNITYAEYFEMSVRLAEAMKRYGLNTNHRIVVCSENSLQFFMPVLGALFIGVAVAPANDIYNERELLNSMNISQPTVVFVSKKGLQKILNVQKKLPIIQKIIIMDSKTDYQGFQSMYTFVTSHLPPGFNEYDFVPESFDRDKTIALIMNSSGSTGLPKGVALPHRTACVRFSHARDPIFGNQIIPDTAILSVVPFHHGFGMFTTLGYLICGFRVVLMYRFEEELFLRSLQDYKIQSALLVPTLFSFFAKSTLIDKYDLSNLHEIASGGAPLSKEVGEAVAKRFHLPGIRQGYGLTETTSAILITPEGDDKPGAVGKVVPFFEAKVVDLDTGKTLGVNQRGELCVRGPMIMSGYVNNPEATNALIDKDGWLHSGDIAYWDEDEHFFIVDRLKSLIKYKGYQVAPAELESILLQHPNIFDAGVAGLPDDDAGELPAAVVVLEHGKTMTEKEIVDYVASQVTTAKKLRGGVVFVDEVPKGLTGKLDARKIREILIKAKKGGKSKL

| solubility [1] | inhibition [3] | Compound | IC50 (HeLa [2]) | Activity (HeLa [4]) | inhibition (HeLa [5]) |
| --- | --- | --- | --- | --- | --- |
| > 30 µM |  | O=C1c2ccccc2-c2cn[nH]c21 | > 30 µM |  |  |
|  |  | O=C1c2ccccc2-c2cnn(-c3ccc(O)cc3)c21 | 2.2 µM |  |  |
|  |  | O=C1c2ccccc2-c2cnn(-c3ccc(C(F)(F)F)cc3)c21 | > 100 µM |  |  |
| > 10 µM |  | O=C1c2ccccc2-c2cnn(-c3ccccc3)c21 | > 10 µM |  |  |
|  |  | OCc1ccc(-c2nn(Cc3ccccc3)c3ccccc23)o1 | 56 µM |  |  |
|  |  | Cn1ncc2c1C(=O)c1ccccc1-2 | 49 µM |  |  |
| > 30 µM |  | Cc1nn(-c2ccccc2)c2c1-c1ccccc1C2=O | > 30 µM |  |  |
| > 10 µM | Active | COc1ccc(-n2ncc3c2C(=O)c2ccccc2-3)cc1 | > 10 µM |  |  |
| > 10 µM | inactive | Cc1ccc(-n2ncc3c2C(=O)c2ccccc2-3)cc1 | > 10 µM | inactive | Active |
|  |  | O=C1c2ncccc2-c2cnn(-c3ccccc3)c21 | 52 µM |  |  |

From ChEMBL document CHEMBL4613216, “Design, synthesis, and evaluation of indeno[2,1-c]pyrazolones for use as inhibitors against hypoxia-inducible factor (HIF)-1 transcriptional activity” (Bioorg Med Chem, 2020)
